From ChEMBL document CHEMBL1126989, “Synthesis and cytotoxicity of 1,6,7,8-substituted 2-(4'-substituted phenyl)-4-quinolones and related compounds: identification as antimitotic agents interacting with tubulin” (J Med Chem, 1993) come the findings set out here.

The subject of test [1] is KB. Kind of test: Cytotoxicity in vitro expressed as 50% reduction in cell number after a 3-day incubation, in human epidermoid carcinoma KB cell line. Type of test: functional, cell-based. Conditions: 72 h. The gist of the method: (§1)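 Cell lines adapted to antibiotic-free RPMI-1640 with 10% fetal calf serum; ca. 1×10^5 cells per well, overnight stabilization, then serial dilutions added, quadruplicate per concentration; medium-only controls. After 3-4 days, MTT added and incubated overnight; formazan dissolved in DMSO, absorbance at 570 nm. EC50 calculated from two data points bracketing 50% growth inhibition. Actinomycin as positive control.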

For test [2], the system named is RPMI-7951. Kind of test: Cytotoxicity in vitro expressed as 50% reduction in cell number after a 3-day incubation, in human melanoma RPMI-7951 cell line. Type of test: functional, cell-based. Conditions: RPMI-7951, 72 h. The gist of the method:
as §1

For test [3], the system named is HCT-8. Kind of test: Cytotoxicity in vitro expressed as 50% reduction in cell number after a 3-day incubation, in human ileocecal carcinoma HCT-8 cell line. Type of test: functional, cell-based. Particulars: HCT-8, 72 h. The gist of the method:
as §1

For test [4], the system named is L1210 (1565). Kind of test: Cytotoxicity in vitro expressed as 50% reduction in cell number after a 3-day incubation, in murine leukemia L-1210 cell line. The class given is functional, cell-based. Particulars: Mus musculus, 72 h. In short, it runs like this: as §1
In test [5] the test system is P388. Kind of test: Cytotoxicity in vitro expressed as 50% reduction in cell number after a 3-day incubation, in murine leukemia P-388 cell line. Type of test: functional, cell-based. Particulars: Mus musculus, P388, 72 h. In short, it runs like this:
as §1

For test [6], the system named is A549. Kind of test: Cytotoxicity in vitro expressed as 50% reduction in cell number after a 3-day incubation, in human lung carcinoma A-549 cell line. Particulars: A549, 72 h. Type of test: functional, cell-based. The gist of the method: as §1
The target of test [7] is Tubulin. Kind of test: (§2) Inhibition of tubulin polymerization. Type of test: functional. The gist of the method:
(§3)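 Bovine brain tubulin 1.0 mg/mL (10 μM) with 1.0 M repurified monosodium glutamate, 1.0 mM MgCl2, 4% DMSO and drug; preincubated 15 min at 37 °C, chilled, GTP added; turbidity at 350 nm after jump from 0 to 37 °C, followed 20 min.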

The target of test [8] is Tubulin beta chain (Bos taurus, UniProt Q6B856). Described as §2. Type of test: functional. In short, it runs like this:
as §3

For test [9], the system named is KM-20L2. As to the kind of experiment: Inhibition of in vitro cell growth which reduces cell growth to level at start of experiment in colon KM-20L2 cell line. The class given is functional, Homo sapiens.
Test [10] concerns SF-539. As to the kind of experiment: Inhibition of in vitro cell growth which reduces cell growth to level at start of experiment in CNS SF-539 cell line. The class given is functional, Homo sapiens.
Test [11] deals with KM-20L2. As to the kind of experiment: Inhibition of in vitro cell growth which reduces cell growth to 50% of level at start of experiment in colon KM-20L2 cell line. The class given is functional, Homo sapiens. The gist of the method: (§4)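 NCI in vitro disease-oriented screen across about 60 human tumour cell lines. The value is the LC50-type level: the drug concentration that cuts cell number to 50% of the count at the start of the experiment. Values are averages of 2 assays.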

Test [12] deals with COLO 205. As to the kind of experiment: Inhibition of in vitro cell growth which reduces cell growth to level at start of experiment in colon COLO-205 cell line. Type of test: functional, Homo sapiens.
The test system of test [13] is SF-539. As to the kind of experiment: Inhibition of in vitro cell growth which reduces cell growth to 50% of level at start of experiment in CNS SF-539 cell line(<-4 in one experiment, >-4 in other experiment). The class given is functional, Homo sapiens. In short, it runs like this:
as §4

Test [14] has as its system HCC 2998. Kind of test: Inhibition of in vitro cell growth which reduces cell growth to 50% of level at start of experiment in colon HCC2998 cell line. Type of test: functional, Homo sapiens. The gist of the method:
as §4

For test [15], the system named is HT-29. Kind of test: Inhibition of in vitro cell growth which reduces cell growth to level at start of experiment in colon HT-29 cell line. The class given is functional, Homo sapiens.
Test [16] has as its system HCC 2998. As to the kind of experiment: Inhibition of in vitro cell growth which reduces cell growth to level at start of experiment in colon HCC2998 cell line. The class given is functional, Homo sapiens.
Test [17] concerns COLO 205. As to the kind of experiment: Inhibition of in vitro cell growth which reduces cell growth to 50% of level at start of experiment in colon COLO-205 cell line (<-4 in one experiment, >-4 in other experiment). The class given is functional, Homo sapiens. The gist of the method: as §4
Test [18] has as its target T1, Tubulin (Bos taurus) (UniProt Q6B856+Q862L2+Q862F3). Kind of test: Percentage inhibition of colchicine binding(10:1 ratio of inhibitor: colchicine). Type of test: protein assay. Particulars: concentration not given here.
The test system of test [19] is HT-29. As to the kind of experiment: Inhibition of in vitro cell growth which reduces cell growth to 50% of level at start of experiment in colon HT-29 cell line. The class given is functional, Homo sapiens. The gist of the method: as §4
For test [20], the target named is T1, Tubulin (Bos taurus). As to the kind of experiment: Percentage inhibition of colchicine binding(1:1 ratio of inhibitor: colchicine). Type of test: protein assay. Conditions: concentration not given here.
Test [21] can be described thus: Percentage inhibition of colchicine binding(1: 1 ratio of inhibitor: colchicine). Type of test: functional. Conditions: concentration not given here.

In brackets after ≈: the same amount, converted by molar mass.

Chain of Tubulin beta chain (Q6B856 whole entry): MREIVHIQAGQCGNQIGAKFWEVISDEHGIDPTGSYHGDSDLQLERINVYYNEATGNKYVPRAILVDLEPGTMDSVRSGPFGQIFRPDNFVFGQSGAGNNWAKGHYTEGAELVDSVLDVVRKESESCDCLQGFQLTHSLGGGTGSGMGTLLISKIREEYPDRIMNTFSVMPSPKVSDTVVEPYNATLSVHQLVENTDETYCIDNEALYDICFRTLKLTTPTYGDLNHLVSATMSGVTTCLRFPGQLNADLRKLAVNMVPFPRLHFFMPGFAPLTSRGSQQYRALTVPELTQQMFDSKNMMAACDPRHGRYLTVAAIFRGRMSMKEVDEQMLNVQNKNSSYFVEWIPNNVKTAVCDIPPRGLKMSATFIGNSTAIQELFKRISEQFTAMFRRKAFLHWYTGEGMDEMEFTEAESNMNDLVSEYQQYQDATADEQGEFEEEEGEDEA

One may read the EC50 as the concentration needed to bring the measured effect to its halfway point. A high value points to weaker potency. As a reminder, the IC50 is the midpoint of a concentration-inhibition curve. High values mean weaker potency, low ones greater potency. As for `Oc1cc(-c2ccccc2)nc2ccccc12`, the EC50 in test [1] is 0.09 µg/mL (≈ 0.407 µM); in test [2], 0.37 µg/mL (≈ 1.67 µM); in test [3] it was 0.8 µg/mL (≈ 3.62 µM); in test [4], 0.06 µg/mL (≈ 0.271 µM); in test [5], 0.08 µg/mL (≈ 0.362 µM); in test [6], 0.5 µg/mL (≈ 2.26 µM). Also, the IC50 in test [7] amounted to 7.3 µM.

The compound `COc1cc([C@@H]2c3cc4c(cc3[C@H](O)[C@H]3COC(=O)[C@H]23)OCO4)cc(OC)c1OC` [PODOFILOX] had an IC50 in test [8] of 1.3 µM.

For `COc1cc(-c2ccccc2)nc2ccccc12`, the EC50 was greater than 10 µg/mL in [1]; greater than 10 µg/mL in [3]; greater than 10 µg/mL in test [4]; 4.5 µg/mL (≈ 19.1 µM) in test [5]; greater than 10 µg/mL in test [6].

For the compound `CCOc1cc(-c2ccccc2)nc2ccccc12`, the EC50 in test [1] was 6.7 µg/mL (≈ 26.9 µM); in test [3], greater than 10 µg/mL; in test [4] it was greater than 10 µg/mL; in test [5] it was 6 µg/mL (≈ 24.1 µM); in test [6], greater than 10 µg/mL.

As to `COCOc1ccc(-c2cc(=O)c3ccccc3n2C)cc1`, the EC50 in test [4] and in test [5] was greater than 10 µg/mL throughout.

The inhibition is the relative decrease from the control value, in per cent. Take `Oc1cc(-c2ccccc2)nc2cc(F)ccc12`: the TGI in [9] is -6.3; in test [10], -6; in test [12], -6.1; in test [15], -5.6; in test [16] it was -5.6. Besides, the EC50 is less than 0.1 µg/mL in [1]; 0.37 µg/mL (≈ 1.55 µM) in test [2]; 3.45 µg/mL (≈ 14.4 µM) in [3]; 0.16 µg/mL (≈ 0.669 µM) in test [4]; 0.29 µg/mL (≈ 1.21 µM) in test [5]; 0.96 µg/mL (≈ 4.01 µM) in test [6]. Also, the LC50 is -5.6 in [11]; greater than -4 in test [13]; greater than -4 in test [14]; -4 in test [17]; greater than -4 in test [19]. The results for the inhibition in [18] and in [20] were 34% and 7%, respectively. The IC50 in test [8] came to 3.7 µM.

For the compound `COc1ccc(/C=C\c2cc(OC)c(OC)c(OC)c2)cc1O`, the inhibition in [21] worked out at 97%.

Turning to `COc1ccc2c(O)cc(-c3ccccc3)nc2c1`, the EC50 in test [1] was 0.53 µg/mL (≈ 2.11 µM); in test [2], 0.43 µg/mL (≈ 1.71 µM); in test [3] it was 4.86 µg/mL (≈ 19.3 µM); in test [4], 0.57 µg/mL (≈ 2.27 µM); in test [5], 0.67 µg/mL (≈ 2.67 µM); in test [6], 0.73 µg/mL (≈ 2.91 µM). The compound also showed an IC50 in [8] of 4.8 µM.

As to `CC(C)COc1cc(-c2ccccc2)nc2ccccc12`, the EC50 was greater than 4 µg/mL in test [1]; greater than 10 µg/mL in test [3]; greater than 10 µg/mL in [4]; greater than 10 µg/mL in test [5]; greater than 10 µg/mL in test [6].

With `Cn1c(-c2ccc(O)cc2)cc(=O)c2ccccc21`, the EC50 was greater than 10 µg/mL in test [1]; greater than 10 µg/mL in test [2]; 5.71 µg/mL (≈ 22.7 µM) in test [3]; greater than 10 µg/mL in test [4]; greater than 10 µg/mL in test [5]; greater than 10 µg/mL in test [6]. Also, in test [7], the IC50 was greater than 40 µM.

`Oc1cc(-c2ccccc2)nc2c(O)cccc12`: the EC50 in [1], in test [2], in [3], in [4], in test [5] and in test [6] was greater than 10 µg/mL throughout.

Take `Oc1cc(-c2ccccc2)nc2cc(Cl)ccc12`: the half-maximal effective concentration (EC50) is less than 0.1 µg/mL in test [1]; less than 0.1 µg/mL in test [2]; 0.45 µg/mL (≈ 1.76 µM) in test [3]; less than 0.1 µg/mL in test [4]; less than 0.1 µg/mL in test [5]; 2.89 µg/mL (≈ 11.3 µM) in test [6].

Consider `Cn1c(-c2ccccc2)cc(=O)c2ccccc21`, for which the concentration for a half-maximal effect (EC50) in test [1], in [2], in test [3], in test [4], in [5] and in test [6] was greater than 10 µg/mL in each case. Further, the IC50 in [8] was greater than 40 µM.
